The source of these data is ChEMBL document CHEMBL1153389, “Identification of novel antibacterial peptides by chemoinformatics and machine learning” (2009).

One may read the MIC as the lowest concentration found to suppress growth.

Where only a bound is given, the exact number is not on record here.

Holding throughout (format): functional
Experiment [1] has as its system Enterococcus faecium. Kind of experiment: Antimicrobial activity against vancomycin-resistant Enterococcus faecium t62764(VanB) isolate after overnight incubation by broth microdilution method. An outline of the steps:
(§1)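 Modified broth microdilution in polypropylene 96-well plates with Mueller-Hinton (MH) medium. Bulk-synthesized peptides were serially diluted at 10-fold final strength in 0.01% acetic acid with 0.2% BSA, then added 1:10 to MH. Inoculum came from an overnight culture at a final (2-7) × 10^5 CFU/mL. Plates were incubated overnight at 37 °C. MIC was the lowest concentration with no visible growth.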
In general terms: Broth dilution looks for growth in wells or tubes with falling amounts of substance.

Experiment [2] has as its system Klebsiella pneumoniae. Kind of experiment: Antimicrobial activity against extended-spectrum beta-lactamase-resistant Klebsiella pneumoniae 63575 after overnight incubation by broth microdilution method. An outline of the steps:
as §1

Experiment [3] has as its system Pseudomonas aeruginosa. Kind of experiment: Antimicrobial activity against Pseudomonas aeruginosa H1030 after overnight incubation by broth microdilution method. The gist of the method: as §1
In experiment [4] the test system is Pseudomonas aeruginosa. Kind of experiment: Antimicrobial activity against Pseudomonas aeruginosa LES400 after overnight incubation by broth microdilution method. An outline of the steps: as §1
The subject of experiment [5] is Enterococcus faecalis. Kind of experiment: Antimicrobial activity against vancomycin-resistant Enterococcus faecalis w6190(VanA) isolate after overnight incubation by broth microdilution method. The gist of the method:
as §1

Experiment [6] has as its system Pseudomonas aeruginosa. Kind of experiment: Antimicrobial activity against multidrug-resistant Pseudomonas aeruginosa Brazil 9 isolate after overnight incubation by broth microdilution method. The gist of the method:
as §1

Experiment [7] deals with Enterobacter cloacae. Kind of experiment: Antimicrobial activity against class C chromosomal beta lactamase expressing Enterobacter cloacae 218R after overnight incubation by broth microdilution method. An outline of the steps:
(§2)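 Modified broth microdilution. Peptides are serially diluted in 0.01% acetic acid with 0.2% BSA at 10-fold the final concentration, then added to MH medium in polypropylene plates. Bacteria from an overnight culture are added to a final (2-7) × 10^5 CFU/mL. Plates are incubated overnight at 37 °C. MIC is the lowest concentration with no visible growth.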

Experiment [8] relates to Pseudomonas aeruginosa. Kind of experiment: Antimicrobial activity against Pseudomonas aeruginosa H103 after overnight incubation by broth microdilution method. The gist of the method:
as §2

The subject of experiment [9] is Escherichia coli. Kind of experiment: Antimicrobial activity against extended-spectrum beta-lactamase producing Escherichia coli 64771 after overnight incubation by broth microdilution method. The gist of the method: as §2
Experiment [10] has as its system Stenotrophomonas maltophilia. Kind of experiment: Antimicrobial activity against Pseudomonas maltophilia ATCC 13637 after overnight incubation by broth microdilution method. The gist of the method: as §2
The subject of experiment [11] is Enterococcus faecalis. Kind of experiment: Antimicrobial activity against vancomycin-resistant Enterococcus faecalis f43559 (VanB) isolate after overnight incubation by broth microdilution method. An outline of the steps:
as §1

Experiment [12] has as its system Pseudomonas aeruginosa. Kind of experiment: Antimicrobial activity against multidrug-resistant Pseudomonas aeruginosa Brazil 213 isolate after overnight incubation by broth microdilution method. The gist of the method:
as §1

Experiment [13] relates to Enterococcus faecalis. Kind of experiment: Antimicrobial activity against Enterococcus faecalis ATCC 29212 after overnight incubation by broth microdilution method. The gist of the method: as §2
In experiment [14] the test system is Staphylococcus aureus. Kind of experiment: Antimicrobial activity against methicillin-resistant Staphylococcus aureus C623 after overnight incubation by broth microdilution method. The gist of the method: as §1
Experiment [15] relates to Pseudomonas aeruginosa. Kind of experiment: Antimicrobial activity against Pseudomonas aeruginosa H1027 after overnight incubation by broth microdilution method. An outline of the steps:
as §2

For experiment [16], the system named is Klebsiella pneumoniae. Kind of experiment: Antimicrobial activity against extended-spectrum beta-lactamase-resistant Klebsiella pneumoniae 61962 after overnight incubation by broth microdilution method. The gist of the method: as §1
For experiment [17], the system named is Pseudomonas aeruginosa. Kind of experiment: Antimicrobial activity against multidrug-resistant Pseudomonas aeruginosa Brazil 198 isolate after overnight incubation by broth microdilution method. An outline of the steps: as §1
The subject of experiment [18] is Staphylococcus aureus. Kind of experiment: Antimicrobial activity against Staphylococcus aureus ATCC 25923 after overnight incubation by broth microdilution method. An outline of the steps:
as §1

Experiment [19] relates to Enterococcus faecium. Kind of experiment: Antimicrobial activity against vancomycin-resistant Enterococcus faecium mic80(VanA) isolate after overnight incubation by broth microdilution method. The gist of the method:
as §1

Experiment [20] concerns Pseudomonas aeruginosa. Kind of experiment: Antimicrobial activity against Pseudomonas aeruginosa H1001 expressing luciferase gene assessed as ratio antimicrobial IC50 for drug to Bac2A peptide by luminescence assay. An outline of the steps:
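Peptides are made by SPOT synthesis on cellulose, cleaved, and the spots placed in plate wells. Overnight P. aeruginosa H1001 (fliC::luxCDABE) is diluted 1:500 in 100 mM Tris-HCl pH 7.3 with 20 mM glucose and added to the wells. After 30 min, serial dilutions (8 rows) are made. Luminescence is read at 4 h. IC50 is taken from a sigmoid fit and expressed relative to Bac2A run in the same series.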

For experiment [21], the system named is Escherichia coli. Kind of experiment: Antimicrobial activity against extended-spectrum beta-lactamase producing Escherichia coli 63103 after overnight incubation by broth microdilution method. An outline of the steps:
as §2

For H-RWRRWKWWL-OH, the MIC in experiment [1] came to 1.4 µM; in [2], 11 µM; in experiment [3] it was 12 µM; in experiment [4] it was 5.8 µM; in experiment [5] it was 92 µM; in [6], 12 µM. Besides, the MIC is 5.8 µM in experiment [7]; 2.9 µM in [8]; 2.9 µM in [9]; 0.7 µM in experiment [10]; 92 µM in [11]; 23 µM in experiment [12]. The MIC worked out at 23 µM in experiment [13]; 2.9 µM in [14]; 0.3 µM in experiment [15]; 46 µM in experiment [16]; 12 µM in experiment [17]; 2.9 µM in [18]. Besides, the MIC in experiment [19] and in [21] was 5.7 µM each time. In addition, the “Ratio IC50” value in [20] was found to be 0.08.

On to H-WKKWWKRRW-OH, for which the MIC is 5.8 µM in [1]; 46 µM in [2]; 46 µM in [3]; 46 µM in experiment [4]; over 186 µM in experiment [5]; 46 µM in experiment [6]. The MIC was 23 µM in experiment [7]; 23 µM in [8]; 2.9 µM in experiment [9]; 1.4 µM in experiment [10]; over 186 µM in [11]; 93 µM in experiment [12]. The MIC in experiment [13] came to 93 µM; in experiment [14], 2.9 µM; in experiment [15], 5.8 µM; in experiment [16] it was 186 µM; in experiment [17], 46 µM; in [18] it was 1.4 µM. Moreover, the results for the MIC in [19] and in [21] were 12 µM and 23 µM, respectively. In experiment [20], the “Ratio IC50” value is reported as 0.19.

As to H-WKRWWKKWR-OH, the MIC in experiment [1] is 5.8 µM; in experiment [2], 46 µM; in experiment [3] it was 46 µM; in experiment [4], 23 µM; in experiment [5], over 186 µM; in [6], 46 µM. The MIC in experiment [7] is 93 µM; in experiment [8], 23 µM; in experiment [9], 2.9 µM; in experiment [10], 1.4 µM; in [11], over 186 µM; in experiment [12], 93 µM. Further, the MIC is 93 µM in [13]; 5.8 µM in [14]; 5.8 µM in experiment [15]; 186 µM in experiment [16]; 46 µM in experiment [17]; 5.8 µM in experiment [18]. In addition, the MIC in experiment [19] and in experiment [21] was 23 µM each time. In experiment [20], the “Ratio IC50” value amounted to 0.2.

Consider H-WRWWKIWKR-OH, for which the minimal inhibitory concentration (MIC) in experiment [1] turned out to be 1.5 µM; in experiment [2], 24 µM; in experiment [3], 47 µM; in experiment [4] it was 12 µM; in experiment [5], 94 µM; in experiment [6], 24 µM. In addition, the MIC in experiment [7] worked out at 12 µM; in [8], 5.9 µM; in experiment [9] it was 5.9 µM; in [10], 0.8 µM; in experiment [11], 94 µM; in experiment [12], 47 µM. Besides, the minimum inhibitory concentration (MIC) in [13] came to 24 µM; in experiment [14], 3 µM; in experiment [15] it was 1.5 µM; in experiment [16], 94 µM; in experiment [17], 24 µM; in experiment [18] it was 3 µM. Further, the MIC in [19] and in experiment [21] was 5.9 µM throughout. Besides, the “Ratio IC50” value in experiment [20] amounted to 0.14.
